Compound activity: PubChem, several laboratories
APJ agonist: agonists of human apelin receptor APJ, primary screen, CHO-K1 cells, PathHunter beta-arrestin, luminescence; P35414; 0% DMSO wells, 100% apelin; activation, % at 20 µM; hit rate 0.11% among 330,000; AID 2520, 2010;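 active = activation more than six SD over the plate average, tested at 20 µM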;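 note: 0% = DMSO alone and 100% = apelin-13 at 10 nM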
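Material: engineered CHO-K1 APJ arrestin reporter cells; amount: 1000 CHO-K1 reporter cells seeded per well; incubation: compound stimulation 90 min at 25 °C, detection 60 min; signal: luminescent beta-gal fragment complementation, chemiluminescent substrate; read-out basis: APJ agonist activity; controls: DMSO-only wells as negative, 10 nM Apelin-13 as positive control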
CCR6 antagonist: CCR6 receptor antagonists, primary screen, cell-based, CHO-K1, luminescence, beta-arrestin, uHTS. C-C chemokine receptor type 6 (Homo sapiens), P51684. CHO-K1 CCR6 PathHunter beta-arrestin, CCL20-stimulated. inhibition, % at 20 µM. hit rate 0.49% among 340,000. AID 493098, 2011;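 active = compounds whose inhibition of the agonist-driven luminescence signal at 20 µM reaches about 50%, limit read from the data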;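 note: cells stimulated with CCL20 at 14 nM final; plate controls were DMSO with CCL20 for no effect and DMSO without agonist for full effect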
EBI2 block: EBI2 receptor antagonists, beta-arrestin recruitment, primary screen, cell-based, luminescence, 7a,25-OHC stimulation, uHTS; 7a,25-OHC stimulated; inhibition, % at 5 µM; G-protein coupled receptor 183 (Homo sapiens), P32249; hit rate 0.81% among 360,000; in the data active = inhibition above about 38%;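 note: enzyme fragment complementation signal reports receptor beta-arrestin coupling in cells; 0% = agonist plus DMSO wells and 100% = wells without agonist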
CXCR6 inh: CXCR6 receptor inhibitors, primary screen, cell-based, beta-arrestin, luminescence, CHO-K1 PathHunter, 1536-well | inhibition, % at 20 µM | C-X-C chemokine receptor type 6 (Homo sapiens), O00574 | hit rate 0.36% among 360,000 | AID 602244, 2012; in the data active = inhibition above about 34%, passing the limit was not always enough;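 note: antagonist mode with CXCL16 agonist at 10 nM final; 0% = 10 nM CXCL16 with DMSO and 100% = unstimulated wells without agonist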
Target sequence (O00574 whole entry, looked up): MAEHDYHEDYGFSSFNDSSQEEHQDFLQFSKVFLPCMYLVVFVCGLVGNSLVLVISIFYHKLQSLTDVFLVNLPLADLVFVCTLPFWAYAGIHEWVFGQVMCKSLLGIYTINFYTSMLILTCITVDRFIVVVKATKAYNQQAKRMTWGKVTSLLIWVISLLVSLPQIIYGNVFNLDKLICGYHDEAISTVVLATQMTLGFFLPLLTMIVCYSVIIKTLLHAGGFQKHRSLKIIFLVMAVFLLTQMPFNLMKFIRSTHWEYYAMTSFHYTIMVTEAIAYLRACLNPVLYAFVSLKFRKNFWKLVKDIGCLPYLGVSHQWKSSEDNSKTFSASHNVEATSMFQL
Beta2AR agonist: beta2AR agonists driving receptor internalization, primary screen, cell-based, FAP fluorogen, flow cytometry | AID 504454, 2011 | hit rate 0.43% among 340,000 | Beta-2 adrenergic receptor (Homo sapiens), P07550 | Am2.2-beta2AR cells | response, % (test concentration not listed);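 active = response above a set limit, near 3 SD of response in nonfluorescent compounds, cut at about 42% in these data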
APJ antagonist: antagonists of human apelin receptor APJ, primary screen, CHO-K1 cells, beta-arrestin complementation, luminescence. inhibition, % at 20 µM. hit rate 0.32% among 330,000;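 active = inhibition above about 40% at 20 µM, limit read from the data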;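 note: cells challenged with 10 nM apelin-13 agonist together with compound; plate controls were apelin-13 plus DMSO wells for no effect and DMSO wells lacking apelin-13 for full effect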
B2AR ag CP1: beta2AR agonists via receptor internalization, confirmation, cell-based, FAP fluorogen, flow cytometry, single point, cherry pick 1; shares compounds with Beta2AR agonist; Am2.2-beta2AR cells, FAP surface receptor; stronger effect = lower value; percent response (surface receptor), % at 10 µM; hit rate 25% among 1,100; AID 540358, 2011;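 active = surface receptor percent response at or below 58%, roughly 3 SD from nonfluorescent compounds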
B2AR FAP counter: counter-screen for beta-2AR agonists: fluorescence in Am2.2 cells; shares compounds with Beta2AR agonist; FAP fluorogen flow cytometry, fluorescence counterscreen; stronger effect = lower value; 1,100 tested, under 10 active; AID 588765; calls only at 10 µM;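 active = percent response below a set limit in fluorescence channel 1 and below 50% in channel 8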
Active calls of the source: *; i = inactive; nt = no result shown; + = active, no number; ! = not active in a repeat. Only some compounds are listed: those with a hit (about 1.8% of all), similar ones and a draw of the others.

SMILES	APJ agonist	CCR6 antagonist	EBI2 block	CXCR6 inh	Beta2AR agonist	APJ antagonist	B2AR ag CP1	B2AR FAP counter
N#Cc1cc(-c2ccccc2)nc(Oc2ccc(Cl)cc2)n1	-3	13	6	13	44*	-11	50*	i
Cc1cccc(-c2nnc(SCc3nc4ccccc4[nH]3)n2Cc2ccco2)c1	-1	10	17	18	-4	5	116	i
Cc1cc(C)n(-c2nc(SCC(=O)Nc3nccs3)c3c4c(sc3n2)COC(C)(C)C4)n1	3	17	14	5	93*	8	77	i
CCN(CC)/C(=N/S(=O)(=O)c1ccc(C)cc1)c1ccccc1	-2	2	-5	3	78*	-11	110	i
COc1ccccc1NC(=O)COC(=O)c1ccc(N2CCCC2=O)cc1	-4	5	-3	1	2	-9	nt	nt
O=C(CCS(=O)(=O)c1ccccc1)N(CCCN1CCOCC1)c1nc2c(F)cccc2s1	-2	18	25	10	111*	-49	82	i
CC(=O)Oc1c(Cl)cc(Cl)cc1/C=C/c1ccc2ccccc2n1	-3	-36	31	-19	-1	-12	nt	nt
CCCCc1c(-c2ccc(OC)cc2)ncn1CCc1ccccc1OC	nt	nt	10	8	nt	nt	nt	nt
CC(C)NC(=O)N1Cc2cc(C(=O)NC3CCCC3)nc(-c3cccc(-c4cccnc4)c3)c2[C@@H]1CCO	nt	nt	5	-1	nt	nt	nt	nt
Cc1ccc(C)c(NC(=S)/C(=C(\[O-])c2ccc(OC(F)F)cc2)[n+]2ccccc2)c1	-5	12	-10	8	5	3	nt	nt
O=C1CC(c2ccccc2)(c2ccccc2)c2ccccc21	nt	29	17	10	59*	nt	39*	i
Cc1ccc(F)cc1NCC(=O)Nc1ccc(Br)cc1	1	3	-2	1	80*	-13	110	i
COc1ccc(C(CCNCc2ccc(F)cc2)c2ccc(F)cc2)cc1 (configuration not stated)	-3	15	-5	-3	42	0	104	i
COCCN1C(=O)CSCC1(C)C(=O)Nc1ccc2c(c1)OCCO2 (configuration not stated)	nt	nt	-5	nt	nt	nt	nt	nt
CC(C)(C)c1cc(C(c2cccnc2)N2CCN(CCO)CC2)cc(C(C)(C)C)c1O (configuration not stated)	4	62*	3	27	62*	23	57*	i
C=CCn1c(SCC(=O)Nc2ccc(-c3nc4ccc(C)cc4s3)cc2)nnc1-c1ccncc1	4	8	-11	-10	58*	-31	104	i
CCOC(=O)N1CCN(c2ncnc3c2[nH]c2ccc(OC)cc23)CC1	5	-6	-4	-9	90*	-1	124	i
Cc1ccccc1C(=O)OC1CCCN(C)C1 (configuration not stated)	-1	8	-3	2	49*	2	90	i
CC(=O)Nc1ccc(Nc2cc(C(C)C)nc3c(-c4ccccc4)c(C)nn23)cc1	4	24	31	7	52*	9	67	i
Cc1cc(N2CCN(C)CC2)ccc1NC(=O)c1c2c(nc3ccccc13)CCN(Cc1ccccc1)C2	16*	0	-5	-11	51*	-16	11*	+
CC(C)c1ccc2c(c1)CC[C@H]1[C@](C)(CN)CCC[C@]21C	nt	32	-6	-13	50*!	nt	79	i
O=C(Cc1ccc(Cl)cc1)NN1C(=O)c2ccccc2C1=O	2	5	-1	-8	15	13	nt	nt
CNC(=S)N/N=C(\C)c1ccc(Cl)s1	-4	27	10	16	-3	23	103	i
O=C(N/N=C/c1cccc([N+](=O)[O-])c1)c1cccc2cc[nH]c12	0	-7	-2	-11	-1	-1	nt	nt
O=C(Cn1nc(-c2ccccc2)ccc1=O)Nc1ccc(NC(=O)c2ccccn2)cc1	-2	9	-3	-2	125*	-3	26*	i
SMILES	APJ agonist	CCR6 antagonist	EBI2 block	CXCR6 inh	Beta2AR agonist	APJ antagonist	B2AR ag CP1	B2AR FAP counter
Oc1ccc(/C=N/Nc2cc(N3CCOCC3)nc(N3CCOCC3)n2)cc1	0	-6	3	1	25	1	nt	nt
Cc1cc(C(=O)Nc2cc(C)n(Cc3ccc(Cl)cc3)n2)no1	-2	-6	7	3	-5	11	nt	nt
CCN(C(=O)COC(=O)CNS(=O)(=O)c1ccc(SC)c([N+](=O)[O-])c1)C1CCCCC1	5	-9	7	5	-6	-3	nt	nt
O=C(c1cc2ccccc2oc1=O)N1CCN(c2ncccn2)CC1	5	3	-2	3	-12	-10	nt	nt
COCc1ccc(CN2CCCC(C(=O)Nc3ccc(-c4cccc(OC)c4)cc3)C2)o1 (configuration not stated)	-3	-2	8	-6	30	-1	116	i
COc1ccc(C(OCC(O)CNCCc2ccccc2)c2ccc(OC)cc2)cc1 (configuration not stated)	nt	20	10	3	32	nt	nt	nt
Cc1ccccc1-n1c(C)cc(/C=C(\C#N)C(=O)NCC2CCCO2)c1C (configuration not stated)	-3	-7	9	10	-6	9	nt	nt
COc1ccc([C@H]2/C=C\CN(Cc3ccc(N(C)C)cc3)[C@@H](C)C(=O)N2Cc2ccc(F)cc2)cc1	3	10	1	-2	113*	3	29*	i
O=S(=O)(NCCNS(=O)(=O)c1ccc(F)cc1)c1ccc(F)cc1	-2	9	-4	0	0	17	nt	nt
COCCCn1c(=O)/c(=C\c2ccccc2OC(C)C)s/c1=C(/C#N)C(=O)Nc1ccc(C(=O)O)cc1	-1	24	-22	-4	-3	2	nt	nt
CC1C/C(=N\NC(N)=S)c2cc(Cl)ccc2S1 (configuration not stated)	-2	7	15	-1	2	21	114	i
O=S(=O)(Nc1ccc(-c2nnc(SCc3ccc(Cl)cc3)o2)cc1)c1ccccc1	-1	10	3	6	43*	-6	114	i
CCOc1ccc(NC(=O)Cn2nnc(-c3ccccc3NC(=O)C3CC3)n2)cc1	0	11	3	-9	-3	6	123	i
O=C(CSc1nnc(Nc2ccccc2F)s1)NC1CC1	-3	-2	1	-10	-1	-1	nt	nt
